The target in assay [1] is Intestinal-type alkaline phosphatase (Bos taurus) (UniProt P19111). Put plainly: Inhibition of bovine intestinal alkaline phosphatase assessed as residual enzyme activity at 0.1 mM in presence of 1% DMSO at pH 10.4 at 37 degC relative to untreated control. The method, boiled down: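 Screening in 25 mM piperazine, 25 mM glycylglycine, 5 mM MgCl2, 5 µM ZnCl2, pH 10.4, 37 °C. BIAP (0.1–0.3 µg/mL) preincubated 10 min with 0.1 mM compound (final DMSO 1% v/v), no substrate. Reaction started with 0.05 mM pNPP; read at 420 nm (ε 18.6 cm⁻¹ mM⁻¹). Activity given relative to inhibitor-free control; sample-to-sample error 5%.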

The species entered for assay [2] is Sus scrofa. The assay is described as follows: Inhibition of porcine kidney tissue non-specific alkaline phosphatase assessed as residual enzyme activity at 0.4 mM in presence of 4% DMSO at pH 10.4 at 37 degC relative to untreated control.

The structures appear in SMILES notation.

We go through 63 compounds from ChEMBL document CHEMBL1152630, “Synthesis and evaluation of benzo[b]thiophene derivatives as inhibitors of alkaline phosphatases” (Bioorg Med Chem, 2009).

Intestinal-type alkaline phosphatase (Bos taurus), sequence (P19111 20-506 limits assumed): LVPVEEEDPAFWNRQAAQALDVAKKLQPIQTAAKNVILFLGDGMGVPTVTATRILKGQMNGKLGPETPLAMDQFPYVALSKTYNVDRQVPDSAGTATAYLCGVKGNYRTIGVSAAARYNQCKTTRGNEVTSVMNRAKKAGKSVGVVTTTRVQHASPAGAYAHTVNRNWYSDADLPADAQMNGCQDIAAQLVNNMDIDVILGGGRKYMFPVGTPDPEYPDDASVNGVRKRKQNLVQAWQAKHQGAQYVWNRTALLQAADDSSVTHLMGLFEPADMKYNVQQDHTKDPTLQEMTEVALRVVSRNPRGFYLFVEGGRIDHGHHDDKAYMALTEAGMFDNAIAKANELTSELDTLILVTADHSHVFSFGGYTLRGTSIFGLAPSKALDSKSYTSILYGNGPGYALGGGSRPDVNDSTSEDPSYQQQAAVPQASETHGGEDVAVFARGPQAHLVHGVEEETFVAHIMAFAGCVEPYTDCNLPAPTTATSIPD

Take `N#Cc1c(-c2ccc(Cl)cc2)sc2ccccc12`: the Activity in assay [1] was found to be 69%.
Turning to `Cc1ccccc1-c1sc2ccccc2c1C#N`, the results for the Activity in assay [1] and in assay [2] were 5% and 85%, respectively.
As for `[O-][s+]1cc(N2CCCCC2)c2ccccc21` (configuration not stated), the Activity was 110% in assay [1] and 101% in assay [2].
The corresponding values for `N#Cc1ccc(Oc2csc3ccccc23)cc1` are 87% and 85%.
The corresponding values for `COc1cc(Oc2c[s+]([O-])c3ccccc23)cc(OC)c1OC` (configuration not stated) are 127% and 101%.
Turning to `N#Cc1ccccc1-c1sc2ccccc2c1C#N`, the Activity in assay [1] was determined as 90%.
In the case of `N#Cc1cc2ccccc2s1`, the Activity in assay [1] was found to be 103%; in assay [2] it was 105%.
The corresponding values for `COc1ccc(-c2sc3ccccc3c2C=O)cc1` are 37% and 99%.
The corresponding values for `COc1ccc(-c2sc3ccccc3c2C(=O)c2ccccc2OC)c([N+](=O)[O-])c1` are 117% and 111%.
On the same counts, the results for `O=[N+]([O-])c1ccccc1-c1cc2ccccc2s1` are 121% and 86%.
As to `CC(C)(C)c1ccc(Oc2csc3ccccc23)cc1`, the Activity in assay [1] was found to be 113%; in assay [2], 100%.
As for `Oc1ccccc1N1CCN(c2csc3ccccc23)CC1`, the Activity in assay [1] was 49%; in assay [2], 109%.
On the same counts, the results for `c1ccc(Oc2csc3ccccc23)cc1` are 104% and 89%.
The corresponding values for `COc1ccc(C(=O)c2csc3ccccc23)cc1` are 40% and 96%.
In the case of `N#Cc1ccccc1-c1sc2ccccc2c1Oc1ccccc1`, the values for the Activity in assay [1] and in assay [2] were 110% and 91%, respectively.
On the same counts, the results for `CN(C)c1cccc(-c2sc3ccccc3c2CN)c1` are 134% and 84%.
The corresponding values for `O=Cc1c(-c2ccc(C(F)(F)F)cc2)sc2ccccc12` are 30% and 80%.
The corresponding values for `Fc1ccc(Oc2csc3ccccc23)cc1` are 104% and 78%.
As to `O=Cc1c(-c2ccc(Cl)cc2)sc2ccccc12`, the Activity in assay [1] turned out to be 9%.
Turning to `c1ccc(-c2cc3ccccc3s2)nc1`, the Activity in assay [1] came out at 119%; in assay [2], 94%.
On the same counts, the results for `FC(F)(F)Cc1c(-c2cccnc2)sc2ccccc12` are 122% and 84%.
As to `N#Cc1c(-c2cccnc2)sc2ccccc12`, the Activity in assay [1] came to 106%.
Consider `COc1c(-c2ccccc2C)sc2ccccc12`, for which the Activity in assay [1] was 73%; in assay [2] it was 96%.
Consider `COc1ccc(-c2sc3ccccc3c2CN)c(OC)c1OC`, for which the Activity in assay [1] was determined as 142%; in assay [2] it was 94%.
Take `COC(=O)C(Cc1c(-c2ccc(C#N)cc2)sc2ccccc12)NCc1ccccc1` (configuration not stated): the Activity in assay [1] was 115%.
On the same count and under the same terms, the value for `N#Cc1sc2ccccc2c1-c1ccc(C(F)(F)F)cc1` was 115%; that for `N#Cc1c(-c2cccc(Cl)c2)sc2ccccc12` was 115%.
In the case of `COc1ccc(C(=O)c2c(-c3ccc(OC)cc3)sc3ccccc23)cc1`, the Activity was 70% in assay [1] and 108% in assay [2].
In the case of `N#Cc1ccccc1-c1sc2ccccc2c1C(=O)c1ccccc1`, the Activity in assay [1] came out at 91%; in assay [2] it was 92%.
On the same counts, the results for `[O-][s+]1cc(Br)c2ccccc21` (configuration not stated) are 105% and 100%.
On the same counts, the results for `COc1cc(-c2sc3ccccc3c2C#N)cc(OC)c1OC` are 88% and 91%.
The corresponding values for `COc1ccc(C(=O)c2c(-c3ccccc3[N+](=O)[O-])sc3ccccc23)cc1` are 107% and 101%.
Take `COc1ccc(-c2csc3ccccc23)cc1`: the Activity in assay [1] amounted to 100%.
With `CN1CCN(c2csc3ccccc23)CC1`, the Activity in assay [1] was 107%; in assay [2] it was 97%.
For the compound `N#Cc1sc2ccccc2c1-c1cccnc1`, in assay [1], the Activity turned out to be 120%.
Still for that read-out and setting: the value for `COc1cccc(-c2sc3ccccc3c2C#N)c1` was 97%.
As to `[O-][s+]1cc(Oc2ccccc2)c2ccccc21` (configuration not stated), the Activity in assay [1] is 102%; in assay [2] it was 104%.
The corresponding values for `Ic1cc2ccccc2s1` are 41% and 54%.
The corresponding values for `FC(F)(F)COc1cc2ccccc2s1` are 116% and 100%.
For `N#Cc1ccccc1-c1sc2ccccc2c1N1CCOCC1`, the Activity was 107% in assay [1] and 93% in assay [2].
On to `N#Cc1ccc(Oc2c(-c3ccccc3C#N)sc3ccccc23)cc1`, for which the results for the Activity in assay [1] and in assay [2] were 82% and 97%, respectively.
Regarding `COc1ccc(-c2sc3ccccc3c2C(=O)c2ccccc2)c([N+](=O)[O-])c1`, the Activity came to 114% in assay [1] and 97% in assay [2].
`N#Cc1c(-c2cnc3ccccc3c2)sc2ccccc12`: in assay [1], the Activity came out at 95%.
On the same count and under the same terms, the value for `COC(=O)/C(=C\c1c(-c2ccc(C#N)cc2)sc2ccccc12)NCc1ccccc1` was 108%.
Consider `O=Cc1c(-c2ccccc2)sc2ccccc12`, for which the results for the Activity in assay [1] and in assay [2] were 41% and 77%, respectively.
On the same counts, the results for `COc1ccc(-c2sc3ccccc3c2N2CCCCC2)cc1` are 106% and 91%.
On the same counts, the results for `c1ccc(Oc2c(-c3ccccc3)sc3ccccc23)cc1` are 104% and 91%.
The corresponding values for `N#Cc1ccccc1-c1sc2ccccc2c1Oc1ccc(F)cc1` are 66% and 85%.
Regarding `COc1ccc(Oc2c(-c3ccccc3C#N)sc3ccccc23)cc1`, the Activity came to 106% in assay [1] and 98% in assay [2].
On the same counts, the results for `COc1ccccc1C(=O)c1c(-c2ccccc2[N+](=O)[O-])sc2ccccc12` are 92% and 98%.
With `N#Cc1ccc(Oc2c[s+]([O-])c3ccccc23)cc1` (configuration not stated), the Activity came to 106% in assay [1] and 67% in assay [2].
The corresponding values for `N#Cc1ccc(-c2sc3ccccc3c2C=O)cc1` are 92% and 105%.
With `Clc1ccc(Oc2csc3ccccc23)cc1`, the Activity in assay [1] turned out to be 107%; in assay [2] it was 94%.
The corresponding values for `COc1ccc(-c2sc3ccccc3c2CN)c(N)c1` are 103% and 103%.
For `N#Cc1c(-c2ccc(C(F)(F)F)cc2)sc2ccccc12`, the Activity in assay [1] was determined as 96%; in assay [2], 97%.
Turning to `COc1cccc(C(=O)c2c(-c3ccc(OC)cc3[N+](=O)[O-])sc3ccccc23)c1`, the Activity in assay [1] was 116%; in assay [2] it was 100%.
With `O=Cc1ccc(Oc2csc3ccccc23)cc1`, the Activity in assay [1] was 9%.
The same measure, in the same setting: then `COc1c(-c2ccc3ccccc3c2)sc2ccccc12`, with 102%; and `N#Cc1c(-c2ccccn2)sc2ccccc12`, with 94%; and `O=Cc1c(-c2cnc3ccccc3c2)sc2ccccc12`, with 110%.
The same measure, in the same setting: then `COC(=O)C(Cc1c(-c2ccc(C(F)(F)F)cc2)sc2ccccc12)NCc1ccccc1` (configuration not stated), with 63%; and `N#Cc1c(-c2ccccc2)sc2ccccc12`, with 76%; and `COc1ccc(-c2sc3ccccc3c2C#N)cc1`, with 94%.
